In ChEMBL document CHEMBL1926530, “Novel pyrazolo[1,5-a]pyridines as p110α-selective PI3 kinase inhibitors: Exploring the benzenesulfonohydrazide SAR” (Bioorg Med Chem, 2012):
Converted amounts (≈) assume the structure as drawn.

Tests used:
[1] = biological target: Phosphatidylinositol 4,5-bisphosphate 3-kinase catalytic subunit alpha isoform (Homo sapiens, UniProt P42336); assay: Inhibition of recombinant PI3K p110alpha using L-alpha-phosphatidylinositol as substrate and [gamma33P]ATP after 60 mins by thin layer chromatographic technique
Chain of Phosphatidylinositol 4,5-bisphosphate 3-kinase catalytic subunit alpha isoform (Homo sapiens, UniProt P42336) (P42336 whole entry, canonical isoform): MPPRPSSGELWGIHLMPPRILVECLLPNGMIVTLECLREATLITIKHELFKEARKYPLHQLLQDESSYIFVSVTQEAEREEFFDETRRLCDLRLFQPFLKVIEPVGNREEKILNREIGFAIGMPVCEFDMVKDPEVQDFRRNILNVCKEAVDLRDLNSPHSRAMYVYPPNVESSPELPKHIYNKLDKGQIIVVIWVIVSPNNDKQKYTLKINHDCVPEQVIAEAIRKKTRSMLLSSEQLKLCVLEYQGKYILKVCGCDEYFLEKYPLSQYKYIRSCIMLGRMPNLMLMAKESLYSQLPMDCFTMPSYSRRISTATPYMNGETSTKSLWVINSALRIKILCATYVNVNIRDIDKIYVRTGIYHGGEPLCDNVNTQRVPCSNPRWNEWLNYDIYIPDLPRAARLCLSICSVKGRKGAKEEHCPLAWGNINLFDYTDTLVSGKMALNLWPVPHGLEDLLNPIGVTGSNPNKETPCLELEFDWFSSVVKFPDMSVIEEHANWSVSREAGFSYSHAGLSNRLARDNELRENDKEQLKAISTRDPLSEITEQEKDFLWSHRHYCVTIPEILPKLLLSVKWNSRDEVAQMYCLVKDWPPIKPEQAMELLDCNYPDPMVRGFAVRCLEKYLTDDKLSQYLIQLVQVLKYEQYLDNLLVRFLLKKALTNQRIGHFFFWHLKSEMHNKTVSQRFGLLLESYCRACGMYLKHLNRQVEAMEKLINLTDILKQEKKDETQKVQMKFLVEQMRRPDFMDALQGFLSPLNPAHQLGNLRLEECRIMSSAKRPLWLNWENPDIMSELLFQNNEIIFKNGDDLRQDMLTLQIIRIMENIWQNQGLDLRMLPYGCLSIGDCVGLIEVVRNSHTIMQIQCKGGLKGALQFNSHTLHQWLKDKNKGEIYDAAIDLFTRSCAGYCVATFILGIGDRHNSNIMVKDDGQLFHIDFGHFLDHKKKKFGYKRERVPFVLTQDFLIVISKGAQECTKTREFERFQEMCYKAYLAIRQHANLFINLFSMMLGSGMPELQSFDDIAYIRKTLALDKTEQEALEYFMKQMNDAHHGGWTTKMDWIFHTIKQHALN
Procedure, shortened: (§1)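 In-house recombinant enzyme (0.1 µg) with L-α-phosphatidylinositol in 40 mM Tris-HCl pH 7.4, 200 mM NaCl, 1 mM EDTA; DMSO 1% final. Started with 5 mM MgCl₂, 100 µM ATP plus [γ-³³P]ATP; 1 h at room temperature, stopped with 1 M HCl. Lipids extracted, separated by TLC, phosphorimaged. Nine inhibitor concentrations; two experiments, IC50 averaged.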

[2] = biological target: T1, Phosphatidylinositol 4,5-bisphosphate 3-kinase catalytic subunit delta isoform (Homo sapiens, UniProt O00329); assay: Inhibition of recombinant PI3K p110delta using L-alpha-phosphatidylinositol as substrate and [gamma33P]ATP after 60 mins by thin layer chromatographic technique; procedure, shortened: as §1
T1 sequence (O00329 whole entry): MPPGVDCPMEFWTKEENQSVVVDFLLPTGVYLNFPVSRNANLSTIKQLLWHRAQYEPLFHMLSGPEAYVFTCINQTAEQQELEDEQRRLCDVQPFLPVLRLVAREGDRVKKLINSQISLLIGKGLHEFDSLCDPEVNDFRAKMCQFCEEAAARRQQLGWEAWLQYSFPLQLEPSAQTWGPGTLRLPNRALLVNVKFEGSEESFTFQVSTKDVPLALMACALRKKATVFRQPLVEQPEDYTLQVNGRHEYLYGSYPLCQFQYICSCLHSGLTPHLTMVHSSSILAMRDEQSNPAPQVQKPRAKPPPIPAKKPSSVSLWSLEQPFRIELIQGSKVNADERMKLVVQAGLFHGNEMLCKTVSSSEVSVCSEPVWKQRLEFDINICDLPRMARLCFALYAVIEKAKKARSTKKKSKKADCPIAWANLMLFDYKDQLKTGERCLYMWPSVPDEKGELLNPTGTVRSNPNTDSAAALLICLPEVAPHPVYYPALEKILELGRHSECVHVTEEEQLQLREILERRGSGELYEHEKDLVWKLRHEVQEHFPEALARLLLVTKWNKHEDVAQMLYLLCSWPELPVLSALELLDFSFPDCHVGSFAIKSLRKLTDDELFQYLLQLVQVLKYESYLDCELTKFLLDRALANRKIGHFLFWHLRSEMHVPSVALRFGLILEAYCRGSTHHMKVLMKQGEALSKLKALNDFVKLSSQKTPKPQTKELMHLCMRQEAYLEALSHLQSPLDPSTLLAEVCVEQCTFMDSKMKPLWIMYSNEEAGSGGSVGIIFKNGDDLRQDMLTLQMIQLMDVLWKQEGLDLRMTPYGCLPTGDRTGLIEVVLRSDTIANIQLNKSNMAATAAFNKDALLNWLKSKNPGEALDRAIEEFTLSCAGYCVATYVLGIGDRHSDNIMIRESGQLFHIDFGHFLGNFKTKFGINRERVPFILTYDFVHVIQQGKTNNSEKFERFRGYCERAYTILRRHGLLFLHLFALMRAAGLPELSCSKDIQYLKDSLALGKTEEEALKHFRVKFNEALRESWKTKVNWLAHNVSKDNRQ

[3] = Cytotoxicity against human NZB5 cells assessed as inhibition of [3H]thymidine incorporation measured after 5 days; assay type: functional, cell-based
Procedure, shortened: (§2)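 Early-passage lines grown in α-MEM with insulin, transferrin, selenite and 5% FBS. Wells seeded with 1000 cells; inhibitor in dilution steps up to a maximum of 20. Five days under 5% O₂/5% CO₂/90% N₂, ³H-thymidine added for the last 6 h. Duplicates per dose; fit y = y₀ + ae^−bx; IC50 = 50% reduction in incorporation.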

[4] = Cytotoxicity against human NZOV9 cells harboring PI3K p110alpha Y1021C mutant assessed as inhibition of [3H]thymidine incorporation measured after 5 days; assay type: functional, cell-based; procedure, shortened: as §2
[5] = Aqueous solubility of the compound; assay type: physicochemical; settings: water
Procedure, shortened: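 Solid mixed with water to make 2 mM, sonicated 15 min, centrifuged 13000 rpm for 6 min. Clear supernatant diluted 2-fold with water, recentrifuged and injected on HPLC. Peak area compared with a DMSO standard solution of the compound, correcting for dilution and injection volume.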

[6] = biological target: Phosphatidylinositol 4,5-bisphosphate 3-kinase catalytic subunit alpha isoform (Homo sapiens, UniProt P42336, H1047R); assay: Inhibition of recombinant PI3K p110alpha H1047R mutant using L-alpha-phosphatidylinositol as substrate and [gamma33P]ATP after 60 mins by thin layer chromatographic technique
Chain of Phosphatidylinositol 4,5-bisphosphate 3-kinase catalytic subunit alpha isoform (Homo sapiens, UniProt P42336, H1047R) (P42336 whole entry H1047R, canonical isoform): as the sequence (P42336 whole entry, canonical isoform) above, with H1047R counted along it

[7] = Inhibition of DNA-PK
[8] = biological target: Phosphatidylinositol 4,5-bisphosphate 3-kinase catalytic subunit gamma isoform (Homo sapiens, UniProt P48736); assay: Inhibition of PI3K p110gamma
Chain of Phosphatidylinositol 4,5-bisphosphate 3-kinase catalytic subunit gamma isoform (P48736 whole entry, canonical isoform): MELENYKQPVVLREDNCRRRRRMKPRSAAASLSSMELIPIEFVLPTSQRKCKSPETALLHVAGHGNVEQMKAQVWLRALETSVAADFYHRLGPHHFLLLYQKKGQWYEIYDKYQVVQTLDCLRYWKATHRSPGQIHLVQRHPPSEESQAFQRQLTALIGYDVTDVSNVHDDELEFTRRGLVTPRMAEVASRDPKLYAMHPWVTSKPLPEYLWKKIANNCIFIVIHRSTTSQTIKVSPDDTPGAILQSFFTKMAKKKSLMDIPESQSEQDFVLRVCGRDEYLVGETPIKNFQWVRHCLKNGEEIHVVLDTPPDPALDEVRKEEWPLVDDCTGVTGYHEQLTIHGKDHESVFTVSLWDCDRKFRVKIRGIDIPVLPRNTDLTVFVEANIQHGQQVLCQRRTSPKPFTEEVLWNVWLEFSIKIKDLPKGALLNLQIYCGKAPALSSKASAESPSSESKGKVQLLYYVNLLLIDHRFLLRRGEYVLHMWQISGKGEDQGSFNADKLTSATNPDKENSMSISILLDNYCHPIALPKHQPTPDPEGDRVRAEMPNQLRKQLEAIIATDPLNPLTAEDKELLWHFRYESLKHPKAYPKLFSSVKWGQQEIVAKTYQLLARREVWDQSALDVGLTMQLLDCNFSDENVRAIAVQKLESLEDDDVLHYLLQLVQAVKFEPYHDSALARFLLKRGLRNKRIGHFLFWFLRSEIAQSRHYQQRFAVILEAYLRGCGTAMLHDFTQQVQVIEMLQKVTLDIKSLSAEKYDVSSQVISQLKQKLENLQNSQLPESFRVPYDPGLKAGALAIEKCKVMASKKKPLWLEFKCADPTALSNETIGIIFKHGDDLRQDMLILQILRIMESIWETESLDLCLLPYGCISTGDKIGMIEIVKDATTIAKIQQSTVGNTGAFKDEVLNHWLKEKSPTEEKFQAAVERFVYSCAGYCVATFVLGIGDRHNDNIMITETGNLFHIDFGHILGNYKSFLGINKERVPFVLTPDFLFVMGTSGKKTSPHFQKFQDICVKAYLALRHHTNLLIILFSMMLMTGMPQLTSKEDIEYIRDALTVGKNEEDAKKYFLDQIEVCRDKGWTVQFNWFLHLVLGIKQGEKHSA

[9] = biological target: Dual specificity mitogen-activated protein kinase kinase 1 (Homo sapiens) (UniProt Q02750); assay: Inhibition of MKK1 assessed as residual activity at 10 uM
Chain of Dual specificity mitogen-activated protein kinase kinase 1 (Homo sapiens) (Q02750 whole entry): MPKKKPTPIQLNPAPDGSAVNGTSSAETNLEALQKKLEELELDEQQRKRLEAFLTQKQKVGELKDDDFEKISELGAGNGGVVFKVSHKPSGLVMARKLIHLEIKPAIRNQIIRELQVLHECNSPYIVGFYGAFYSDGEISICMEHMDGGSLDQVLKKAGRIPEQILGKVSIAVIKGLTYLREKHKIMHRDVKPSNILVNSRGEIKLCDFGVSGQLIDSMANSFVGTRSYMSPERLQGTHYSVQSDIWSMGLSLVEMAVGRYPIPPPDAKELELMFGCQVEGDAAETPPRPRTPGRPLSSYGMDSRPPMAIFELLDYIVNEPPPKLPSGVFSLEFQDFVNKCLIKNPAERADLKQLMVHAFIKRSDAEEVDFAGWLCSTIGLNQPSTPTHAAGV

[10] = biological target: Mitogen-activated protein kinase 14 (Homo sapiens) (UniProt Q16539); assay: Inhibition of p38alpha assessed as residual activity at 1 uM
Chain of Mitogen-activated protein kinase 14 (Homo sapiens) (Q16539 whole entry): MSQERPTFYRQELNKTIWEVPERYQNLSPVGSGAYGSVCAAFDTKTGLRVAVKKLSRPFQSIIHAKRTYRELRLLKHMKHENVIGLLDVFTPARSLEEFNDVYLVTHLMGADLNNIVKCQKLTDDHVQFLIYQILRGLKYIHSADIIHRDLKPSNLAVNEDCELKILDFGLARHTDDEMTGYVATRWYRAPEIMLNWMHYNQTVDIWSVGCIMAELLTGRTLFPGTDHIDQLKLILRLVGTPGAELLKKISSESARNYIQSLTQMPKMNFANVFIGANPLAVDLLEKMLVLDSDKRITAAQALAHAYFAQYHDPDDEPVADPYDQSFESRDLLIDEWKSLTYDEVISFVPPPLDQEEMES

[11] = biological target: Ribosomal protein S6 kinase alpha-1 (Homo sapiens) (UniProt Q15418); assay: Inhibition of RSK1 assessed as residual activity at 1 uM
Chain of Ribosomal protein S6 kinase alpha-1 (Homo sapiens) (Q15418 whole entry): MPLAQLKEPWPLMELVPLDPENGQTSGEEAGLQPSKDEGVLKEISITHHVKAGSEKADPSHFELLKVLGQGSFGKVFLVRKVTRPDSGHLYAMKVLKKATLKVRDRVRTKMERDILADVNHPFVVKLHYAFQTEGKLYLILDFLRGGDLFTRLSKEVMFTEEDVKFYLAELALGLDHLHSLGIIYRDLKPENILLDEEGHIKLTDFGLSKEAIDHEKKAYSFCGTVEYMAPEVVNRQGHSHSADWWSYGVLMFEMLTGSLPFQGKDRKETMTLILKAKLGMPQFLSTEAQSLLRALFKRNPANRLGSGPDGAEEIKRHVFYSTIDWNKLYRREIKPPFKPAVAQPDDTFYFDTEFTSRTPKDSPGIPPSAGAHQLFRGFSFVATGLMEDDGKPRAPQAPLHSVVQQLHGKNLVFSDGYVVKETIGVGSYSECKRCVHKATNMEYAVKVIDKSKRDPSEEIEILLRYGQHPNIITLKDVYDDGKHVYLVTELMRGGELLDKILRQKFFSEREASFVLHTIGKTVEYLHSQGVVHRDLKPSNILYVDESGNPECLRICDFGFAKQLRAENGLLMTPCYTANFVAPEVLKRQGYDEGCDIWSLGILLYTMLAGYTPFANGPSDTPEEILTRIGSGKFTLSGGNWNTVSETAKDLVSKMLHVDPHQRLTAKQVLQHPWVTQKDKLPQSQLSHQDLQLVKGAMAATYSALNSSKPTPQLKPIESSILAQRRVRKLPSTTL

[12] = biological target: High affinity nerve growth factor receptor (Homo sapiens) (UniProt P04629); assay: Inhibition of TrkA assessed as residual activity at 1 uM
Chain of High affinity nerve growth factor receptor (Homo sapiens) (P04629 33-796 limits assumed): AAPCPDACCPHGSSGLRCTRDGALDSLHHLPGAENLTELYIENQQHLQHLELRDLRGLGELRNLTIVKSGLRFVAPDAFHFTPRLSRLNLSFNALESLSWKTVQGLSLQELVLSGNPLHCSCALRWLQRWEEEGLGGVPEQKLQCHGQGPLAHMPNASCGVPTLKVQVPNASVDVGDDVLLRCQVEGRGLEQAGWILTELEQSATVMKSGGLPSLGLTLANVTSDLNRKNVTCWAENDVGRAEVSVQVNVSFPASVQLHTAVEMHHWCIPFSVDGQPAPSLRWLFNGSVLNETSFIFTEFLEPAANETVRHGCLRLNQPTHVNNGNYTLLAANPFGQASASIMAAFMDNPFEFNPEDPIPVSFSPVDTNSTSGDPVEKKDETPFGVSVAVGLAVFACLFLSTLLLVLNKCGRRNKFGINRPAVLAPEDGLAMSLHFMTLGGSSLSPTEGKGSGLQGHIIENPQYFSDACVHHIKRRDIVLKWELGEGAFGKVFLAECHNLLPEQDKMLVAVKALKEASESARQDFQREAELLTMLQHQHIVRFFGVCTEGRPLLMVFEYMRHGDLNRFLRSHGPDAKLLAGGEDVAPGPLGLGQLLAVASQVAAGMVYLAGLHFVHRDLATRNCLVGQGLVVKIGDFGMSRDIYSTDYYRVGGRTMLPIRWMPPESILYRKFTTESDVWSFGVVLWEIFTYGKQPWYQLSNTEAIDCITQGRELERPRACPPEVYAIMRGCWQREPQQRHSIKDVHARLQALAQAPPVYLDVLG

[13] = biological target: High affinity nerve growth factor receptor (Homo sapiens) (UniProt P04629); assay: Inhibition of TrkA assessed as residual activity at 10 uM
[14] = biological target: Insulin receptor (Homo sapiens) (UniProt P06213); assay: Inhibition of IR assessed as residual activity at 10 uM
Mus musculus = assay: Toxicity in Rag1 knockout mouse xenografted with human HCT116 cells assessed as body weight loss at 40 mg/kg, ip QD measured on day 7 relative to untreated control; assay type: organism-based, HCT-116; parameters: dose 40 mg/kg, route intraperitoneal; settings: in vivo
Procedure, shortened: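 Male Rag1−/− mice (age-matched, SPF) inoculated s.c. with 5 × 10⁶ HCT-116 cells in PBS. Dosing started at ~150 mm³ tumours: q.d. i.p. in 7.5% DMSO, 42.5% PEG-400, 20% 2-hydroxypropyl-β-cyclodextrin, 30% water; controls received vehicle. Volume = (L × w²) × π/6, measured three times weekly; bodyweight daily. Treatment stopped if mean weight loss >15%; 1-way ANOVA with Holm–Sidak.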

[15] = Tmax in CD1 mouse at 10 mg/kg, ip; assay type: ADME, organism-based; parameters: dose 10 mg/kg, route intraperitoneal; settings: in vivo
Procedure, shortened: (§3)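 Age-matched specific pathogen-free male CD-1 mice; single 10 mg/kg i.p. dose in 5% DMSO, 45% PEG-400, 20% 2-hydroxypropyl-β-cyclodextrin, 30% water. Blood sampled at multiple times post-dose; plasma taken after centrifugation (10 min, 6000 rpm, 20 °C). Plasma analysed by LC-MS/MS; parameters from non-compartmental analysis.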

[16] = Cmax in CD1 mouse at 10 mg/kg, ip; assay type: ADME, organism-based; parameters: dose 10 mg/kg, route intraperitoneal; settings: in vivo; procedure, shortened: as §3
[17] = AUC (0 to infinity) in CD1 mouse at 10 mg/kg, ip; assay type: ADME, organism-based; parameters: time infinity, dose 10 mg/kg, route intraperitoneal; settings: plasma; procedure, shortened: as §3

IC50 [1]: 0.0013 µM
IC50 [2]: 0.054 µM
solubility [5]: 1.2 µg/mL (≈ 2.8 µM)
IC50 [6]: 0.0008 µM
IC50 [7]: 0.0003 µM
IC50 [8]: 0.011 µM
Activity [9]: 5%
Activity [10]: 59%
Activity [11]: 18%
Activity [12]: 73%
Activity [13]: 15%
Activity [14]: 14%
Tmax [15]: 5 min
Cmax [16]: 7.58 µM
AUC(0-inf) [17]: 3.16 µM·h
Structure (SMILES): Cc1ccc([N+](=O)[O-])cc1S(=O)(=O)N(CCO)/N=C/c1cnn2ccc(C#N)cc12
IC50 [3]: 0.06 µM
IC50 [4]: 0.14 µM
Activity (Mus musculus): > 15%
